hERG rescue: shields human hERG channel from block by proarrhythmic agents; 310,000 compounds, 0.51% hits; activation (rescue from dofetilide block), less the hit threshold, % at 10 µM; CHO-hERG, FluxOR thallium flux, dofetilide IC70 present;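 active means activation above the mean of controls blocked by dofetilide plus 5 SD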;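 further: thallium influx through hERG after potassium depolarization seen as dye fluorescence rise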
KCNQ1 block: inhibitors of human KCNQ1 potassium channel; P51787; CHO-K1 KCNQ1, FluxOR thallium flux fluorescence; active compounds read high; B-score at 10 µM; 310,000 compounds, 1.3% hits; AID 2642;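 active means compounds whose thallium flux B-score, printed positive for inhibition, exceeds three library SD while starting fluorescence stays within three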;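 further: channel opened by potassium depolarization with thallium stimulus after 20 min compound exposure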
KCNK3 inh: human KCNK3 channel inhibition, primary screen. O14649. CHO-KCNK3 thallium flux, FluxOR fluorescence; active compounds read low. B-score at 10 µM. 340,000 compounds, 0.84% hits;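 active means B-score under library mean minus 4 SD, starting fluorescence ratio at most library mean plus 5 SD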;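 further: more negative B-score means stronger inhibition of thallium flux through KCNK3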
Target sequence (O14649 whole entry, looked up): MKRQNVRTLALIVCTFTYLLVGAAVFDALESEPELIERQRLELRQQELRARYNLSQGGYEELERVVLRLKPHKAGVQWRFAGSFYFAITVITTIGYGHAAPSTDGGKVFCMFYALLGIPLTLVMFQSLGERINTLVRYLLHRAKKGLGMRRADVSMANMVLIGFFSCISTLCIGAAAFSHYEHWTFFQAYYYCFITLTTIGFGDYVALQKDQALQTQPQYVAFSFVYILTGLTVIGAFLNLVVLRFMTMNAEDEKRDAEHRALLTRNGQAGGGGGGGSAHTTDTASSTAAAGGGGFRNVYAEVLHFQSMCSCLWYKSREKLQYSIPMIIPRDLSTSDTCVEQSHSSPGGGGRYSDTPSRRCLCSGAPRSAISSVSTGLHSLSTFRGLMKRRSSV
PHOSPHO1 block: PHOSPHO1 (human) inhibition. inhibition, % at 13.3 µM. recombinant PHOSPHO1, absorbance phosphatase assay. 290,000 compounds, 1.1% hits. Q8TCT1; in the data active means inhibition above about 60%
KCNK9 block: blocks the human KCNK9 two-pore domain potassium channel | Q9NPC2 | HEK293 KCNK9, FluxOR thallium flux fluorescence; active compounds read low | B-score at 10 µM | 310,000 compounds, 1.2% hits | AID 488922;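 active means ratio B-score over 3 SD below the library mean, with starting fluorescence within 5 SD of its mean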;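 further: negative B-score means less thallium flux so channel inhibition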
Target sequence (Q9NPC2 whole entry, looked up, the tested form may be a part): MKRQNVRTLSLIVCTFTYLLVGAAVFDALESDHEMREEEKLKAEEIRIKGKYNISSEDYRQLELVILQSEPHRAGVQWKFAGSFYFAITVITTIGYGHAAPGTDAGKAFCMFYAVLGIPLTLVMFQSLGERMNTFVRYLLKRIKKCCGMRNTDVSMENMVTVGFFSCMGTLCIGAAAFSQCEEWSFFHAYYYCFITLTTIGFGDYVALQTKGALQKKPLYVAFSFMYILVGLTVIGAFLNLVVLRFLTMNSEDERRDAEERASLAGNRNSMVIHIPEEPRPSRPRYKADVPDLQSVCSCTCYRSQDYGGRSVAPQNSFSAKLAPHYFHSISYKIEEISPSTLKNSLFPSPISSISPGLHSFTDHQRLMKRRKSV
KCNQ1 act: human KCNQ1 channel potentiation or activation; P51787; CHO-K1 KCNQ1, thallium flux FluxOR fluorescence; active compounds read high; B-score at 10 µM; 310,000 compounds, 0.35% hits; AID 2648;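 active means fluorescence ratio B-score, a plate-corrected score, at least three library SD, with initial intensity B-score within 5 SD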
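Assay system: CHO-K1 cells stably expressing KCNQ1. Medium: assay buffer for compound exposure, DMSO matched across wells. Timing: 37 °C overnight plating, 90-min dark dye load, 20-min compound pretreatment. Signal: kinetic FluxOR fluorescence, 10 s baseline plus 110 s post-stimulus.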
KCNQ1 block val: reconfirmed blocker of the human KCNQ1 potassium channel; shares compounds with KCNQ1 block; KCNQ1 cell line, FluxOR thallium flux fluorescence; inhibition, % at 10 µM; 1,600 compounds, 93% hits; AID 588353;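 active means primary screen active, with duplicate mean exceeding buffer control mean plus 3 SD of buffer wells, cut at about 28% in these data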;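 further: 0% = buffer control ratio and 100% = XE991 inhibitor control ratio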
CHO Tl flux: counter-screen for KCNQ1 inhibitors: effect in parental CHO cells | shares compounds with KCNQ1 block | parental CHO-K1, FluxOR thallium flux fluorescence ratio; active compounds read low; zero means no signal rise above baseline | fluorescence ratio (Tl flux) at 10 µM | 1,600 compounds, 21% hits;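 active means mean of duplicate thallium-flux fluorescence ratios in parental host cells more than 5 SD below the buffer control mean, cut at about 0.38 in these data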;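 further: ratio is peak minus minimum fluorescence divided by baseline fluorescence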
KCNQ1 ephys val: confirmation of human KCNQ1 potassium channel inhibitors by electrophysiology | shares compounds with KCNQ1 block | calls only at 10 µM | 490 compounds, 20% hits | KCNQ1-CHO cells, automated patch clamp current;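 active means KCNQ1 current drop exceeding 3 SD of negative control wells, seen in both duplicate runs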;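 further: steady state current during a 2 s step from -80 to +40 mV; negative values mean current inhibition and positive values mean potentiation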
KCNQ2 inh: KCNQ1 inhibitor that also blocks rat KCNQ2 channel | shares compounds with KCNQ1 block | KCNQ2 cells, FluxOR thallium flux fluorescence | inhibition, % at 10 µM | 1,600 compounds, 71% hits | AID 651746;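 active means mean percent inhibition of the KCNQ2 thallium signal more than 5 SD above the buffer-only control wells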;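 further: KCNQ2 expressed in CHO cells; 0% = buffer control wells and 100% = XE-991 inhibitor control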
KCNQ1-KCNE1 inh: selectivity of KCNQ1 inhibitors: inhibition of human KCNQ1/KCNE1 channel. inhibition, % at 10 µM. AID 652147. shares compounds with KCNQ1 block. 1,600 compounds, 77% hits. KCNQ1/KCNE1 cells, FluxOR thallium flux fluorescence;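 active means mean percent inhibition of duplicate wells above the buffer-only control mean plus 3 SD of those controls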;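 further: 0% = buffer only wells and 100% = XE-991 inhibitor control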
Numbers without * were called inactive; i = inactive; . = no result shown. Compounds with a hit are over-represented: about 4% of the library has one in this group of screens.

SMILES | hERG rescue | KCNQ1 block | KCNK3 inh | PHOSPHO1 block | KCNK9 block | KCNQ1 act | KCNQ1 block val | CHO Tl flux | KCNQ2 inh | KCNQ1-KCNE1 inh | others
Fc1ccccc1N1CCN(c2nc3ccccc3n3nnnc23)CC1 | -7.5 | 7* | i | -17.3 | i | i | 76.0* | 0.444 | 71.0%* | 83.5%*
O=C(NC1CCCCC1)C(c1ccco1)N(C(=O)C(F)(F)F)C1CC1 (stereo unspecified) | -9.3 | 6* | i | 5.7 | i | i | 73.5* | 0.466 | i | 100.5%*
CCc1c(C#N)c(SCCC(=O)Nc2cccc(OC)c2)nc2c1C(=O)CC(C)(C)C2 | -17.3 | 7* | i | 7.8 | i | i | 108.0* | 0.429 | 99.0%* | 129.0%* | KCNQ1 ephys val=i
Brc1ccc(COc2ncnc3ccccc23)cc1 | -8.9 | 9* | i | 1.1 | i | i | 0.0 | 0.443 | 68.0%* | 41.5%*
O=C1C(CCCNC(=S)NCc2ccccc2)NC(=S)N1Cc1ccccc1 (stereo unspecified) | -8.6 | 6* | i | -11.7 | i | i | 77.5* | 0.303* | i | 115.0%*
O=C(N/N=C/c1ccc(O)c(O)c1)NC12CC3CC(CC(C3)C1)C2 | -7.7 | i | i | 7.1 | i | i | . | . | . | .
CC(C)Cn1c(N)c(C(=O)COC(=O)c2cccc(Cl)c2)c(=O)n(C)c1=O | -5.0 | i | i | 6.5 | i | i | . | . | . | .
Fc1cccc(Cl)c1CNc1ccc(N2CCCC2)cc1 | -17.9 | 6* | i | 37.0 | i | i | 0.0 | 0.444 | 72.3%* | 40.5%*
C=CCSc1nc(N)c(C(=O)Nc2ccccc2)cc1C#N | -7.9 | i | i | 21.6 | i | i | . | . | . | .
C=CCN=C1CCCc2c1[nH]c1ccc(C)cc21 | -15.1 | 6* | i | 12.3 | i | i | 54.5* | 0.468 | i | 46.5%*
COCCNC(=O)COCc1cc(-c2ccc3c(c2)OCO3)on1 | 0.6 | i | i | 29.2 | i | i | . | . | . | .
CN1C(=O)C2(Nc3ccccc3-c3nc4ccccc4n32)c2ccccc21 (stereo unspecified) | -5.0 | i | i | 3.9 | i | i | . | . | . | .
CCOC(=O)c1oc2ccc(S(=O)(=O)n3nc(-c4cc(OC)c(OC)c(OC)c4)cc3N)cc2c1C | -35.8 | 7* | i | -9.9 | i | i | 62.5* | 0.419 | 71.0%* | 109.5%*
CC1(O)CC(=O)N(c2ccccc2)O1 (stereo unspecified) | -11.9 | i | i | 44.8 | i | i | . | . | . | .
Cc1ccc(NC(=O)c2ccccc2)s1 | -15.7 | i | i | 20.9 | i | i | . | . | . | .
Cc1sc2nc(SCc3ccccc3)n(Cc3ccco3)c(=O)c2c1C | -7.5 | i | i | 12.8 | i | i | . | . | . | .
CC(=O)Nc1ccc(S(=O)(=O)NCc2ccc(C(=O)NCCCN3CCC(C)CC3)cc2)cc1 | -8.7 | i | i | 41.2 | i | i | . | . | . | .
COc1cc2cc(CN(Cc3nnnn3Cc3ccco3)C3CCCCC3)c(=O)[nH]c2cc1OC | -13.7 | i | i | 29.6 | i | i | . | . | . | .
CN(C)CCCN1C(=O)c2cccc3c(Br)ccc(c23)C1=O | -23.6 | i | i | -0.4 | i | i | . | . | . | .
COc1cc(C(=O)OCC(=O)Nc2cccc(S(=O)(=O)N3CCCC3)c2)ccc1OCC(C)C | -12.7 | i | i | . | i | i | . | . | . | .
O=C(Nc1cccc(C(=O)N2CCCC2)c1)C1CCC1 | . | . | i | . | . | . | . | . | . | .
COc1ccc(N=C2SC(CC(=O)Nc3cccc(Cl)c3)C(=O)N2Cc2ccco2)cc1 (stereo unspecified) | -10.4 | 12* | i | 3.9 | i | i | 92.5* | 0.434 | 93.3%* | 136.5%* | KCNQ1 ephys val=i
Cc1ccc(NC(=O)Cc2ccc(-c3ccccc3)cc2)nc1 | -2.6 | i | i | 28.7 | i | i | . | . | . | .
COc1ccc(Nc2nc(N3CCCC3)nc3ccccc23)c(OC)c1 | -20.1 | 7* | i | 17.4 | i | i | 112.0* | 0.383 | 80.7%* | 137.0%*
CCOc1ccc2nc(NC3=NC(C)(C)C=C(C)N3)nc(C)c2c1 | -16.4 | 10* | i | 0.2 | i | i | 87.5* | 0.516 | i | 91.5%*
SMILES | hERG rescue | KCNQ1 block | KCNK3 inh | PHOSPHO1 block | KCNK9 block | KCNQ1 act | KCNQ1 block val | CHO Tl flux | KCNQ2 inh | KCNQ1-KCNE1 inh | others
CCOC(=O)N(C)c1ccc(C(O)(C(F)(F)F)C(F)(F)F)cc1 | -11.6 | 8* | i | 7.0 | i | i | 73.5* | 0.435 | 79.0%* | 79.5%*
C(=N\N1CCN(C2c3ccccc3-c3ccccc32)CC1)/c1ccncc1 | -7.8 | i | i | 3.3 | i | i | . | . | . | .
CC(C)NC(=O)Cn1nc(C(F)(F)F)c2c1CCC2 | -7.3 | i | i | -38.4 | i | i | . | . | . | .
Cc1cccc(OCC(=O)Nc2ccc3c(c2)nc(CCN2CCN(C)CC2)n3C)c1 | -5.2 | 9* | i | -24.9 | i | i | 0.0 | 0.501 | i | i
COc1cccc(C(C)NC(=S)NCc2ccc(Cl)cc2)c1 (stereo unspecified) | -19.9 | 8* | i | 29.2 | i | i | 0.0 | 0.524 | i | i
O=C(Nc1ccc(OC(F)F)c(Cl)c1)Nc1ccc2c(c1)OCO2 | -3.1 | 7* | i | -0.6 | i | i | 83.5* | 0.45 | i | i
Cc1ccc(C)c(-c2cc(C(=O)Nc3nccs3)c3ccccc3n2)c1 | -8.4 | 8* | i | 27.4 | -7.85* | i | 88.0* | 0.5 | 101.7%* | 125.0%* | KCNQ1 ephys val=i
O=C(CCc1nnc(CCC2CCCCC2)o1)NCCc1cccnc1 | -4.2 | i | i | 3.4 | i | i | . | . | . | .
C=CCNC(=O)CN1CCC(O)(c2ccc(F)cc2)CC1 | -1.4 | i | i | 11.4 | i | i | . | . | . | .
CCc1c(C#N)c(SCCC(=O)Nc2ccc(F)cc2)nc2c1C(=O)CC(C)(C)C2 | -19.0 | 12* | i | -3.6 | i | i | 129.5* | 0.379* | 98.3%* | 160.0%*
CSCc1cc(N(C)c2ccccc2)nc(-c2ccccc2)n1 | -5.5 | 7* | i | 41.9 | i | i | 91.0* | 0.444 | 91.0%* | 98.0%* | KCNQ1 ephys val=i

Screening data deposited in PubChem by several laboratories.
